The text below walks through data of ChEMBL document CHEMBL5131379 (J Med Chem, 2021).

A word on the IC50: it is the concentration at which inhibition is half-maximal.

The nature of one data set: in vitro. The settings on record: human, MRC9 cells.
For data set [1], the target named is T1, Protein deacetylase HDAC6 (Homo sapiens) (UniProt Q9UBN7).
T1 sequence (whole entry): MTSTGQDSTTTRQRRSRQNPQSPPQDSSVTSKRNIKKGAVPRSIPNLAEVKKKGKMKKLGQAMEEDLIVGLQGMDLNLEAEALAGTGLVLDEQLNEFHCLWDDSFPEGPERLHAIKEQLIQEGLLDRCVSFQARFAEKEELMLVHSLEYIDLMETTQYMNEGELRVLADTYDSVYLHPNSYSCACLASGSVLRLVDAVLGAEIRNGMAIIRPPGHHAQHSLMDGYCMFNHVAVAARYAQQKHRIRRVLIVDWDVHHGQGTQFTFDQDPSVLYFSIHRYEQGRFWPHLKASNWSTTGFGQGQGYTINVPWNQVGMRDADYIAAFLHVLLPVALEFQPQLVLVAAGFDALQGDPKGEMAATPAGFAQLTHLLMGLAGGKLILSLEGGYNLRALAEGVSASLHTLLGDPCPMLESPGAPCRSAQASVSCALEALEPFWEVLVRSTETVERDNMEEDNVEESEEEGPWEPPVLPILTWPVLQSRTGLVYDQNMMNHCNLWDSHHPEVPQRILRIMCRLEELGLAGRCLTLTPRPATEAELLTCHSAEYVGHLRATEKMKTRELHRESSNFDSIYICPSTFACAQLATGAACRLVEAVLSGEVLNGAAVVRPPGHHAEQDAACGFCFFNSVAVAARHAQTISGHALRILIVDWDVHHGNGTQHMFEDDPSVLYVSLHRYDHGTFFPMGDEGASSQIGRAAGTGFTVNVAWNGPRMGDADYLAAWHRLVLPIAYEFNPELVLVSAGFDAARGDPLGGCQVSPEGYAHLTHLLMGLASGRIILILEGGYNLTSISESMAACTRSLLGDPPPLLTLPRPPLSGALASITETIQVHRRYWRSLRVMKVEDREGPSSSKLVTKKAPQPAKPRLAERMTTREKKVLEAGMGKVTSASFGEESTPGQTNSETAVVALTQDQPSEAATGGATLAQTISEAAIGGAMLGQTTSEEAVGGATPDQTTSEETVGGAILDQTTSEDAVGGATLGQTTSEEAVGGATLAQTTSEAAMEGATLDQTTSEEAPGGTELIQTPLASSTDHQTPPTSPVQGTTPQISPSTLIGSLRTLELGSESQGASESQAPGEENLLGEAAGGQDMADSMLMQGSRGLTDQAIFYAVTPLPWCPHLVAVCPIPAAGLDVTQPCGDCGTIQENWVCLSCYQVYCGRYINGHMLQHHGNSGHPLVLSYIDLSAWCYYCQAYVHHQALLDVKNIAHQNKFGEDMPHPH
The experiment in a line: Binding affinity to HDAC6 (unknown origin) assessed as residence time.

Data set [2] concerns MV4-11. The experiment in a line: Induction of apoptosis in human MV4-11 cells assessed as viable cells at 2 uM measured after 18 hrs by Annexin V-FITC/propidium iodide staining based FACS flow cytometry (reference value: 83.23%). The settings on record: read-out: Activity. The class given is functional.
Data set [3] has as its system MV4-11. The experiment in a line: Induction of apoptosis in human MV4-11 cells assessed as viable cells at 0.25 uM measured after 18 hrs by Annexin V-FITC/propidium iodide staining based FACS flow cytometry (reference value: 83.23%). The format is functional. The settings on record: read-out: Activity.
Data set [4] relates to MV4-11. The experiment in a line: Induction of apoptosis in human MV4-11 cells assessed as early apoptotic cells at 2 uM measured after 18 hrs by Annexin V-FITC/propidium iodide staining based FACS flow cytometry (reference value: 2.23%). The class given is functional.
The subject of data set [5] is MV4-11. The experiment in a line: Induction of apoptosis in human MV4-11 cells assessed as early apoptotic cells at 0.5 uM measured after 18 hrs by Annexin V-FITC/propidium iodide staining based FACS flow cytometry (reference value: 2.23%). The class given is functional. On the technique in general: A flow cytometer gives signals particle by particle.
Data set [6] addresses T1, Protein deacetylase HDAC6 (Homo sapiens). The experiment in a line: Inhibition of HDAC6 in human MV4-11 cells assessed as increase in acetylated alpha-tubulin incubated for 6 hrs by Western blot analysis. The class given is cell-based. In a few lines: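 Protein quantified by BCA, run on 4–20% SDS gel, blotted to nitrocellulose. Probed overnight at 4 °C for acetylated α-tubulin and acetylated H3 (Lys18), HSC70 as loading control. HRP secondaries, ECL detection.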
On the technique in general: In western blotting, separated proteins are transferred to a membrane and probed.

For data set [7], the system named is MV4-11. The experiment in a line: Induction of apoptosis in human MV4-11 cells assessed as early apoptotic cells at 4 uM measured after 18 hrs by Annexin V-FITC/propidium iodide staining based FACS flow cytometry (reference value: 2.23%). The class given is functional.
In data set [8] the test system is MV4-11. The experiment in a line: Induction of apoptosis in human MV4-11 cells assessed as viable cells at 4 uM measured after 18 hrs by Annexin V-FITC/propidium iodide staining based FACS flow cytometry (reference value: 83.23%). The settings on record: read-out: Activity. The class given is functional.
In data set [9] the test system is MV4-11. The experiment in a line: Induction of apoptosis in human MV4-11 cells at 0.5 uM assessed as increase in cleaved caspase-3 level measured after 6 hrs by Western blot analysis. The class given is functional, cell-based. In a few lines:
(§1)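 Protein was measured by BCA and run on a 4–20% SDS gel, then transferred to nitrocellulose and blocked in 5% milk. Primary antibodies were incubated overnight at 4 °C, with HSC70 as loading control. HRP secondaries were used with ECL detection.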

Data set [10] relates to MV4-11. The experiment in a line: Induction of apoptosis in human MV4-11 cells assessed as early apoptotic cells at 1 uM measured after 18 hrs by Annexin V-FITC/propidium iodide staining based FACS flow cytometry (reference value: 2.23%). The class given is functional.
In data set [11] the test system is MV4-11. The experiment in a line: Induction of apoptosis in human MV4-11 cells assessed as late apoptotic cells at 0.5 uM measured after 18 hrs by Annexin V-FITC/propidium iodide staining based FACS flow cytometry (reference value: 7.49%). The class given is functional.
Data set [12] deals with MV4-11. The experiment in a line: Induction of apoptosis in human MV4-11 cells assessed as early apoptotic cells at 0.25 uM measured after 18 hrs by Annexin V-FITC/propidium iodide staining based FACS flow cytometry (reference value: 2.23%). The format is functional.
Data set [13] concerns MV4-11. The experiment in a line: Induction of apoptosis in human MV4-11 cells at 0.5 uM assessed as increase in cleaved caspase-3 level measured after 6 hrs by Western blot analysis.
Data set [14] deals with MV4-11. The experiment in a line: Induction of apoptosis in human MV4-11 cells assessed as late apoptotic cells at 1 uM measured after 18 hrs by Annexin V-FITC/propidium iodide staining based FACS flow cytometry (reference value: 7.49%). The class given is functional.
The subject of data set [15] is MV4-11. The experiment in a line: Induction of apoptosis in human MV4-11 cells assessed as viable cells at 0.5 uM measured after 18 hrs by Annexin V-FITC/propidium iodide staining based FACS flow cytometry (reference value: 83.23%). The class given is functional. As to conditions: read-out: Activity.
Data set [16] has as its target T1, Protein deacetylase HDAC6 (Homo sapiens). The experiment in a line: Inhibition of HDAC6 in human HeLa cells assessed as increase in acetylated alpha tubulin level incubated for 6 hrs by immunofluorescent assay. The class given is cell-based. In short, it runs like this:
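HeLa cells (DMEM, 10% FBS, 37 °C, 5% CO2) seeded subconfluent; inhibitor added after 24 h, increasing doses for 6 h. Fixed in 4% formaldehyde, permeabilised with 1% Triton X-100, blocked in 5% BSA. Stained for acetylated α-tubulin and acetylated histone H3 (Lys18), DAPI counterstain. Intensity from imaging, n = 3, two-way ANOVA with Tukey test.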

Data set [17] deals with MV4-11. The experiment in a line: Induction of apoptosis in human MV4-11 cells assessed as late apoptotic cells at 2 uM measured after 18 hrs by Annexin V-FITC/propidium iodide staining based FACS flow cytometry (reference value: 7.49%). The format is functional.
For data set [18], the system named is MV4-11. The experiment in a line: Induction of apoptosis in human MV4-11 cells assessed as late apoptotic cells at 4 uM measured after 18 hrs by Annexin V-FITC/propidium iodide staining based FACS flow cytometry (reference value: 7.49%). The format is functional.
Data set [19] has as its system MV4-11. The experiment in a line: Induction of apoptosis in human MV4-11 cells at 0.5 uM assessed as increase in cleaved PARP-1 level measured after 6 hrs by Western blot analysis. The class given is functional, cell-based. In short, it runs like this:
as §1

For data set [20], the system named is MV4-11. The experiment in a line: Induction of apoptosis in human MV4-11 cells assessed as late apoptotic cells at 0.25 uM measured after 18 hrs by Annexin V-FITC/propidium iodide staining based FACS flow cytometry (reference value: 7.49%). The format is functional.
Data set [21] is described as follows: Cytotoxicity against human MRC9 cells assessed as reduction in cell growth incubated for 72 hrs by Cell titer-blue assay. The format is toxicity, cell-based. In general terms: Alamar Blue is a resazurin reagent that responds to reducing activity.
Data set [22] concerns the target Histone deacetylase 1 (Homo sapiens) (UniProt Q13547). The experiment in a line: Inhibition of HDAC1 in human MV4-11 cells assessed as acetylation of histone H3 incubated for 6 hrs by Western blot analysis. The class given is cell-based. In short, it runs like this:
as §1

Activity calls are given as the source filed them. The calls are words filed in the database; no cut-off is given here.

Sequence of Histone deacetylase 1 (Homo sapiens) (Q13547 whole entry): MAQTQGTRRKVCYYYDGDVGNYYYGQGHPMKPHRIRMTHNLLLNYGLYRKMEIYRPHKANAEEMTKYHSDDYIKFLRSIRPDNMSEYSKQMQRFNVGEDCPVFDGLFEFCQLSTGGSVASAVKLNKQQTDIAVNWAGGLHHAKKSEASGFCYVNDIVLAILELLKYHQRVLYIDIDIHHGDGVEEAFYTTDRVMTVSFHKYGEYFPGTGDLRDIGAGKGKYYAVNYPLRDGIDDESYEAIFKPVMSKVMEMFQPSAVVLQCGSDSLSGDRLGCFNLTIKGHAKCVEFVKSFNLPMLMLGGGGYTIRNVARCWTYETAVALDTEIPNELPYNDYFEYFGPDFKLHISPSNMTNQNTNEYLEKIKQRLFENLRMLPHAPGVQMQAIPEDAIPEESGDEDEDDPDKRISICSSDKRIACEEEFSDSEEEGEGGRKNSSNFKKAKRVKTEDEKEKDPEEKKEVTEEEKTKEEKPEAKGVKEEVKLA

Turning to `O=C(CCCCCCNC(=O)c1cnc(N(c2ccccc2)c2ccccc2)nc1)NO` [RICOLINOSTAT], the IC50 at 72 h in the data set “in vitro” is more than 20 µM.
Same read-out and setting: the figure for `O=C(NO)c1ccc(CNC(=O)c2c(F)c(F)c(F)c(F)c2F)cc1` is more than 50 µM; for `O=C(NO)c1cccc(CN(C2CC2)S(=O)(=O)c2c(F)c(F)c(F)c(F)c2F)c1` it is more than 50 µM; for `O=C(NO)c1ccc(CNS(=O)(=O)c2c(F)c(F)c(F)c(F)c2F)cc1` it is more than 25 µM.
Compound `O=C(NO)c1ccc(CN(C2CC2)S(=O)(=O)c2c(F)c(F)cc(F)c2F)cc1` came in with an IC50 at 72 h in “in vitro” of more than 15 µM.
The same measure, in the same setting: the figure for `O=C(NO)c1ccc(CN(C2CC2)S(=O)(=O)c2cc(F)c(F)c(F)c2)cc1` is more than 25 µM; for `O=C(NO)c1ccc(CN(C2CC2)S(=O)(=O)c2c(F)cc(F)cc2F)cc1` it is more than 20 µM.
In the data set “in vitro”, `CN(Cc1ccc(C(=O)NO)cc1)S(=O)(=O)c1c(F)c(F)c(F)c(F)c1F` displayed an IC50 at 72 h of more than 30 µM.
Same read-out and setting: the figure for `O=C(NO)c1ccc(CN(C2CC2)S(=O)(=O)c2ccc(F)cc2)cc1` is more than 50 µM.
Turning to `O=C(NO)c1ccc(CN(C2CC2)S(=O)(=O)c2cc(F)c(F)c(F)c2F)cc1`, the TIME in [1] worked out at 0.386 h. The viability at 2 µM in the data set on MV4-11 [2] was determined as 8.34%. Besides, in the data set with MV4-11 [3], the viability at 0.25 µM is 70.6%. In addition, the Activity turned out to be 24.39% in the data set on MV4-11 [4]; 15.26% in the data set on MV4-11 [5]; 24.37% with MV4-11 [7]; 18.12% with MV4-11 [10]; 17.58% with MV4-11 [11]; 6.73% with MV4-11 [12]. Moreover, the Activity in the data set with MV4-11 [14] is on record as 22.3%; in the data set with MV4-11 [17] it was 19.6%; in the data set on MV4-11 [18], 19.18%; with MV4-11 [20], 13.93%. The inhibition entry in [6] and in [16] was “Active” in each case. Further, the viability at 4 µM in the data set with MV4-11 [8] is 7.61%. Further, the outcome with MV4-11 [9], with MV4-11 [13] and with MV4-11 [19] was Active. Also, the viability at 0.5 µM in the data set on MV4-11 [15] stood at 49.5%. Besides, in the data set “in vitro”, the half-maximal inhibitory concentration (IC50) at 72 h was more than 20 µM.
As for `O=C(NO)c1ccc(CN(C2CC2)S(=O)(=O)c2c(F)cc(F)c(Cl)c2F)cc1`, the IC50 at 72 h in the data set “in vitro” is more than 20 µM.
Still for that read-out and setting: then `O=C(NO)c1ccc(CN(C2CC2)S(=O)(=O)c2c(F)c(F)c(Cl)c(F)c2F)cc1`, with more than 30 µM.
Same read-out and setting: the figure for `O=C(NO)c1ccc(CN(C2CC2)S(=O)(=O)c2c(F)c(F)c(F)c(F)c2F)cc1` is more than 20 µM; for `O=C(NO)c1ccc(CN(C2CC2)S(=O)(=O)c2c(F)c(Cl)c(F)c(Cl)c2F)cc1` it is more than 50 µM.
On the same count and under the same terms, the figure for `CC(C)N(Cc1ccc(C(=O)NO)cc1)S(=O)(=O)c1c(F)c(F)c(F)c(F)c1F` is more than 10 µM.
`O=C(CCCCCCNC(=O)c1cnc(N(c2ccccc2)c2ccccc2Cl)nc1)NO` [CITARINOSTAT]: the IC50 at 72 h (in data set [21]; in the data set “in vitro”) was more than 30 µM each time. Moreover, the inhibition result in data set [6] and in data set [22] was “Active” each time.
